These results are taken from paper PMC6923801 (Journal of medicinal chemistry, 2019).

The target in one assay is human GPR68 (Homo sapiens, UniProt Q15743). Kind of assay: GloSensor cAMP assay, proton-mediated Gs-cAMP production at human GPR68. It is filed as cell-based.
human GPR68, sequence (Q15743 whole entry): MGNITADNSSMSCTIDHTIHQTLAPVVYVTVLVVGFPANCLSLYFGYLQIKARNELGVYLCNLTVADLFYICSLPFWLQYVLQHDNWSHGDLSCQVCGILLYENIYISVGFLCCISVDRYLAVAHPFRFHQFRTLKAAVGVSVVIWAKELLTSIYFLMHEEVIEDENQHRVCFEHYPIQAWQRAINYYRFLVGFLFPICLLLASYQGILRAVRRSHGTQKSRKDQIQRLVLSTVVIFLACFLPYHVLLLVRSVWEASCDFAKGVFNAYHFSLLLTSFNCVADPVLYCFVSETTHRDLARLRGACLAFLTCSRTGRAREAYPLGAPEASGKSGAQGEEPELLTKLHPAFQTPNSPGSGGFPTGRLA
Conditions: not given
An outline of the steps:
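HEK293T cells were transiently transfected with receptor and GloSensor cAMP plasmids, overnight (16–20 h). Cells were plated on poly-L-Lys in DMEM + 1% dFBS for 6–24 h, then loaded with 3.5 mM luciferin (HBSS, 20 mM TAPS, pH 8.40) for 1 h at 37 °C. Drug was applied in Ca/Mg-free HBSS pH buffers (MES 5.60–6.70, HEPES 6.80–8.20, TAPS 8.30–8.60) with 10 μM Ro 20-1724. Luminescence was read at 20–30 min.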
Background: Changes in cAMP serve as a functional read-out for many G protein-coupled receptors.
The compound `CNc1nc(NCc2ccccc2)nc(-c2ccccc2CO)n1` [Compound 5] had a Kb of 30.9 µM.
`CCNc1nc(NCc2ccccc2)nc(-c2ccccc2CO)n1` [Compound 6, (2-(4-(Benzylamino)-6-(ethylamino)-1,3,5-triazin-2-yl)phenyl)-methanol] gave a Kb of 23.4 µM.
On to `NCc1ccccc1-c1nc(N)nc(NCc2ccccc2)n1` [Compound 18, 6-(2-(Aminomethyl)phenyl)-N^2-benzyl-1,3,5-triazine-2,4-diamine], for which the Kb is 138 µM.
Compound `Nc1nc(NCc2ccccc2)nc(-c2cccc(F)c2CO)n1` [Compound 22, (2-(4-Amino-6-(benzylamino)-1,3,5-triazin-2-yl)-6-fluorophenyl)-methanol] showed a Kb of 97.7 µM.
Regarding `Nc1nc(NCc2ccccc2)nc(-c2ccc(F)cc2CO)n1` [Compound 23, (2-(4-Amino-6-(benzylamino)-1,3,5-triazin-2-yl)-5-fluorophenyl)-methanol], the Kb was 26.3 µM.
For the compound `Nc1nc(NCc2ccccc2)nc(-c2cc(F)ccc2CO)n1` [Compound 24, (2-(4-Amino-6-(benzylamino)-1,3,5-triazin-2-yl)-4-fluorophenyl)-methanol], the Kb is 26.3 µM.
With `Nc1nc(NCc2ccccc2)nc(-c2c(F)cccc2CO)n1` [Compound 25, (2-(4-Amino-6-(benzylamino)-1,3,5-triazin-2-yl)-3-fluorophenyl)-methanol], the Kb was 204 µM.
Regarding `Nc1nc(NCc2ccccc2)nc(-c2ccc(Cl)cc2CO)n1` [Compound 26, (2-(4-Amino-6-(benzylamino)-1,3,5-triazin-2-yl)-5-chlorophenyl)methanol], the Kb is 17.4 µM.
On to `Nc1nc(NCc2ccccc2)nc(-c2cc(Cl)ccc2CO)n1` [Compound 27, (2-(4-Amino-6-(benzylamino)-1,3,5-triazin-2-yl)-4-chlorophenyl)methanol], for which the Kb is 32.4 µM.
In turn, `Nc1nc(NCc2ccccc2)nc(-c2c(Cl)cccc2CO)n1` [Compound 28, (2-(4-Amino-6-(benzylamino)-1,3,5-triazin-2-yl)-3-chlorophenyl)methanol] showed a Kb of 37.2 µM.
The compound `COc1cccc(-c2nc(N)nc(NCc3ccccc3)n2)c1CO` [Compound 29, (2-(4-Amino-6-(benzylamino)-1,3,5-triazin-2-yl)-6-methoxyphenyl)methanol] showed a Kb of 69.2 µM.
On the same count and under the same terms, then `COc1ccc(-c2nc(N)nc(NCc3ccccc3)n2)c(CO)c1` [Compound 30], with 75.9 µM.
`COc1ccc(CO)c(-c2nc(N)nc(NCc3ccccc3)n2)c1` [Compound 31, (2-(4-Amino-6-(benzylamino)-1,3,5-triazin-2-yl)-4-methoxyphenyl)methanol] showed a Kb of 102 µM.
In turn, `CCOc1ccc(-c2nc(N)nc(NCc3ccccc3)n2)c(CO)c1` [Compound 37, (2-(4-Amino-6-(benzylamino)-1,3,5-triazin-2-yl)-5-ethoxyphenyl)methanol] gave a Kb of 42.7 µM.
Turning to `CC(C)Oc1ccc(-c2nc(N)nc(NCc3ccccc3)n2)c(CO)c1` [Compound 38, (2-(4-Amino-6-(benzylamino)-1,3,5-triazin-2-yl)-5-isopropoxyphenyl)methanol], the Kb is 12.3 µM.
`Nc1nc(NCc2ccccc2F)nc(-c2ccccc2CO)n1` [Compound 41, (2-(4-Amino-6-((2-fluorobenzyl)amino)-1,3,5-triazin-2-yl)-phenyl)methanol] gave a Kb of 53.7 µM.

Staying with this assay, now noted: difference of Log(αβ/KB) from that of 1; human GPR68.
Consider `CNc1nc(NCc2ccccc2)nc(-c2ccccc2CO)n1` [Compound 5], for which the Δ was 0.05.
`CCNc1nc(NCc2ccccc2)nc(-c2ccccc2CO)n1` [Compound 6, (2-(4-(Benzylamino)-6-(ethylamino)-1,3,5-triazin-2-yl)phenyl)-methanol] registered a Δ of 0.03.
`NCc1ccccc1-c1nc(N)nc(NCc2ccccc2)n1` [Compound 18, 6-(2-(Aminomethyl)phenyl)-N^2-benzyl-1,3,5-triazine-2,4-diamine]: the Δ is reported as −0.30.
The same measure, in the same setting: the figure for `Nc1nc(NCc2ccccc2)nc(-c2cccc(F)c2CO)n1` [Compound 22, (2-(4-Amino-6-(benzylamino)-1,3,5-triazin-2-yl)-6-fluorophenyl)-methanol] is −0.45.
Turning to `Nc1nc(NCc2ccccc2)nc(-c2ccc(F)cc2CO)n1` [Compound 23, (2-(4-Amino-6-(benzylamino)-1,3,5-triazin-2-yl)-5-fluorophenyl)-methanol], the Δ is 0.15.
Regarding `Nc1nc(NCc2ccccc2)nc(-c2cc(F)ccc2CO)n1` [Compound 24, (2-(4-Amino-6-(benzylamino)-1,3,5-triazin-2-yl)-4-fluorophenyl)-methanol], the Δ was determined as 0.38.
Still for that read-out and setting: then `Nc1nc(NCc2ccccc2)nc(-c2c(F)cccc2CO)n1` [Compound 25, (2-(4-Amino-6-(benzylamino)-1,3,5-triazin-2-yl)-3-fluorophenyl)-methanol], with −0.12; and `Nc1nc(NCc2ccccc2)nc(-c2ccc(Cl)cc2CO)n1` [Compound 26, (2-(4-Amino-6-(benzylamino)-1,3,5-triazin-2-yl)-5-chlorophenyl)methanol], with 0.56; and `Nc1nc(NCc2ccccc2)nc(-c2cc(Cl)ccc2CO)n1` [Compound 27, (2-(4-Amino-6-(benzylamino)-1,3,5-triazin-2-yl)-4-chlorophenyl)methanol], with 0.47.
`Nc1nc(NCc2ccccc2)nc(-c2c(Cl)cccc2CO)n1` [Compound 28, (2-(4-Amino-6-(benzylamino)-1,3,5-triazin-2-yl)-3-chlorophenyl)methanol] came in with a Δ of 0.25.
`COc1cccc(-c2nc(N)nc(NCc3ccccc3)n2)c1CO` [Compound 29, (2-(4-Amino-6-(benzylamino)-1,3,5-triazin-2-yl)-6-methoxyphenyl)methanol] had a Δ of −0.45.
`COc1ccc(-c2nc(N)nc(NCc3ccccc3)n2)c(CO)c1` [Compound 30] gave a Δ of −0.34.
Compound `COc1ccc(CO)c(-c2nc(N)nc(NCc3ccccc3)n2)c1` [Compound 31, (2-(4-Amino-6-(benzylamino)-1,3,5-triazin-2-yl)-4-methoxyphenyl)methanol] had a Δ of −0.54.
On to `CCOc1ccc(-c2nc(N)nc(NCc3ccccc3)n2)c(CO)c1` [Compound 37, (2-(4-Amino-6-(benzylamino)-1,3,5-triazin-2-yl)-5-ethoxyphenyl)methanol], for which the Δ was determined as 0.03.
In the case of `CC(C)Oc1ccc(-c2nc(N)nc(NCc3ccccc3)n2)c(CO)c1` [Compound 38, (2-(4-Amino-6-(benzylamino)-1,3,5-triazin-2-yl)-5-isopropoxyphenyl)methanol], the Δ is 0.43.
`Nc1nc(NCc2ccccc2F)nc(-c2ccccc2CO)n1` [Compound 41, (2-(4-Amino-6-((2-fluorobenzyl)amino)-1,3,5-triazin-2-yl)-phenyl)methanol] returned a Δ of 0.25.
